Experimental data published in ChEMBL document CHEMBL4350999, “Enhanced tumor retention of NTSR1-targeted agents by employing a hydrophilic cysteine cathepsin inhibitor” (Eur J Med Chem, 2019).

What was measured:
[1] = Drug uptake in liver of SCID mouse xenografted with human HT-29 cells at 0.37 MBq/mouse, iv measured at 4 hrs using 177Lu labelled compound by gamma counter analysis; format: ADME, organism-based; conditions: in vivo
In short: (§1)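 Female SCID mice (5 weeks) bore s.c. flank xenografts of HT-29 cells (5 × 10^6 in Matrigel), used at about 80 mm3 (two weeks) and randomized. Each mouse received 10 μCi (0.37 MBq) of HPLC-purified 177Lu-conjugate via tail vein. Tissues were excised, weighed and gamma-counted, expressed as %ID/g; mean ± SD, n = 5.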

[2] = Drug uptake in heart of SCID mouse xenografted with human HT-29 cells at 0.37 MBq/mouse, iv measured at 72 hrs using 177Lu labelled compound by gamma counter analysis; format: ADME, organism-based; conditions: in vivo; in short: as §1
[3] = Drug uptake in small intestine of SCID mouse xenografted with human HT-29 cells at 0.37 MBq/mouse, iv measured at 4 hrs using 177Lu labelled compound by gamma counter analysis; format: ADME, organism-based; conditions: in vivo; in short: as §1
[4] = Drug uptake in muscle of SCID mouse xenografted with human HT-29 cells at 0.37 MBq/mouse, iv measured at 4 hrs using 177Lu labelled compound by gamma counter analysis; format: ADME, organism-based, Muscle tissue; conditions: in vivo; in short: as §1
[5] = Drug uptake in heart of SCID mouse xenografted with human HT-29 cells at 0.37 MBq/mouse, iv measured at 24 hrs using 177Lu labelled compound by gamma counter analysis; format: ADME, organism-based; conditions: in vivo; in short: as §1
[6] = Drug uptake in liver of SCID mouse xenografted with human HT-29 cells at 0.37 MBq/mouse, iv measured at 24 hrs using 177Lu labelled compound by gamma counter analysis; format: ADME, organism-based; conditions: in vivo; in short: as §1
[7] = Drug uptake in stomach of SCID mouse xenografted with human HT-29 cells at 0.37 MBq/mouse, iv measured at 72 hrs using 177Lu labelled compound by gamma counter analysis; format: ADME, organism-based; conditions: in vivo
In short: (§2)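 Female SCID mice (5 weeks old) received s.c. flank HT-29 cells (5 × 10^6 in Matrigel). At ~80 mm3, two weeks later, mice were randomized and given 10 μCi (0.37 MBq) of purified 177Lu conjugate i.v. by tail vein. Mice were killed at 4, 24 or 72 h. Tissues were weighed and gamma counted as %ID/g, mean ± SD, n = 5. Tumor-to-tissue ratios were calculated.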

[8] = Drug uptake in pancreas of SCID mouse xenografted with human HT-29 cells at 0.37 MBq/mouse, iv measured at 24 hrs using 177Lu labelled compound by gamma counter analysis; format: ADME, organism-based; conditions: in vivo; in short: as §1
[9] = Drug uptake in large intestine of SCID mouse xenografted with human HT-29 cells at 0.37 MBq/mouse, iv measured at 24 hrs using 177Lu labelled compound by gamma counter analysis; format: ADME, organism-based; conditions: in vivo; in short: as §1
[10] = Drug uptake in SCID mouse xenografted with human HT-29 cells assessed as tumour retention level at 0.37 MBq/mouse, iv measured at 72 hrs using 177Lu labelled compound by gamma counter analysis; format: ADME, organism-based; conditions: in vivo
In short: (§3)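 Female SCID mice bearing s.c. flank HT-29 xenografts (5 × 10^6 cells in Matrigel, ~80 mm3). Given 10 μCi (0.37 MBq) 177Lu conjugate i.v. by tail vein; groups sacrificed at 4, 24, 72 h. Tissues weighed and gamma-counted as %ID/g, excretion as %ID; n = 5, mean ± SD. Blocking arms: colchicine 1 mg/kg i.p. beforehand, or D-lysine 40 mg/kg co-injected.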

[11] = Octanol-PBS buffer distribution coefficient, log D of 177Lu labelled compound at pH 7.4 by radiometric analysis; format: physicochemical
In short: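 177Lu conjugate partitioned between 1-octanol and PBS pH 7.4. 100 μL aliquots from each layer were gamma counted, and LogD7.4 was calculated from the counts.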

[12] = Drug uptake in bone of SCID mouse xenografted with human HT-29 cells at 0.37 MBq/mouse, iv measured at 72 hrs using 177Lu labelled compound by gamma counter analysis; format: ADME, organism-based, Bone element; conditions: in vivo; in short: as §1
[13] = Drug uptake in heart of SCID mouse xenografted with human HT-29 cells at 0.37 MBq/mouse, iv measured at 4 hrs using 177Lu labelled compound by gamma counter analysis; format: ADME, organism-based; conditions: in vivo; in short: as §1
[14] = Drug uptake in large intestine of SCID mouse xenografted with human HT-29 cells at 0.37 MBq/mouse, iv measured at 72 hrs using 177Lu labelled compound by gamma counter analysis; format: ADME, organism-based; conditions: in vivo; in short: as §1
[15] = Drug uptake in brain of SCID mouse xenografted with human HT-29 cells at 0.37 MBq/mouse, iv measured at 24 hrs using 177Lu labelled compound by gamma counter analysis; format: ADME, organism-based; conditions: in vivo; in short: as §1
[16] = Drug uptake in lung of SCID mouse xenografted with human HT-29 cells at 0.37 MBq/mouse, iv measured at 72 hrs using 177Lu labelled compound by gamma counter analysis; format: ADME, organism-based; conditions: in vivo; in short: as §1
[17] = Drug uptake in small intestine of SCID mouse xenografted with human HT-29 cells at 0.37 MBq/mouse, iv measured at 24 hrs using 177Lu labelled compound by gamma counter analysis; format: ADME, organism-based; conditions: in vivo; in short: as §1
[18] = Drug uptake in spleen of SCID mouse xenografted with human HT-29 cells at 0.37 MBq/mouse, iv measured at 24 hrs using 177Lu labelled compound by gamma counter analysis; format: ADME, organism-based; conditions: in vivo; in short: as §2
[19] = Drug uptake in pancreas of SCID mouse xenografted with human HT-29 cells at 0.37 MBq/mouse, iv measured at 4 hrs using 177Lu labelled compound by gamma counter analysis; format: ADME, organism-based; conditions: in vivo; in short: as §1
[20] = Drug uptake in brain of SCID mouse xenografted with human HT-29 cells at 0.37 MBq/mouse, iv measured at 4 hrs using 177Lu labelled compound by gamma counter analysis; format: ADME, organism-based; conditions: in vivo; in short: as §1
[21] = Drug uptake in small intestine of SCID mouse xenografted with human HT-29 cells at 0.37 MBq/mouse, iv measured at 72 hrs using 177Lu labelled compound by gamma counter analysis; format: ADME, organism-based; conditions: in vivo; in short: as §1
[22] = Drug excretion in SCID mouse xenografted with human HT-29 cells at 0.37 MBq/mouse, iv measured after 72 hrs using 177Lu labelled compound; format: ADME, organism-based; conditions: in vivo; in short: as §3
[23] = Drug uptake in SCID mouse xenografted with human HT-29 cells assessed as tumour retention at 0.37 MBq/mouse, iv measured at 24 hrs using 177Lu labelled compound by gamma counter analysis; format: ADME, organism-based; conditions: in vivo; in short: as §3
[24] = Drug uptake in large intestine of SCID mouse xenografted with human HT-29 cells at 0.37 MBq/mouse, iv measured at 4 hrs using 177Lu labelled compound by gamma counter analysis; format: ADME, organism-based; conditions: in vivo; in short: as §1
[25] = Drug uptake in blood of SCID mouse xenografted with human HT-29 cells at 0.37 MBq/mouse, iv measured at 24 hrs using 177Lu labelled compound by gamma counter analysis; format: ADME, organism-based; conditions: in vivo; in short: as §3
[26] = Drug uptake in liver of SCID mouse xenografted with human HT-29 cells at 0.37 MBq/mouse, iv measured at 72 hrs using 177Lu labelled compound by gamma counter analysis; format: ADME, organism-based; conditions: in vivo; in short: as §1
[27] = Drug uptake in stomach of SCID mouse xenografted with human HT-29 cells at 0.37 MBq/mouse, iv measured at 24 hrs using 177Lu labelled compound by gamma counter analysis; format: ADME, organism-based; conditions: in vivo; in short: as §2
[28] = Drug uptake in kidney of SCID mouse xenografted with human HT-29 cells at 0.37 MBq/mouse, iv measured at 72 hrs using 177Lu labelled compound by gamma counter analysis; format: ADME, organism-based; conditions: in vivo; in short: as §1
[29] = Drug uptake in lung of SCID mouse xenografted with human HT-29 cells at 0.37 MBq/mouse, iv measured at 4 hrs using 177Lu labelled compound by gamma counter analysis; format: ADME, organism-based; conditions: in vivo; in short: as §1

Drug uptake [1]: 38.6 % ID/g | Drug uptake [2]: 0.4 % ID/g | Drug uptake [3]: 6.1 % ID/g | Drug uptake [4]: 0.53 % ID/g | Drug uptake [5]: 0.9 % ID/g | Drug uptake [6]: 26 % ID/g | Drug uptake [7]: 0.8 % ID/g | Drug uptake [8]: 0.6 % ID/g | Drug uptake [9]: 2.1 % ID/g | Drug uptake [10]: 6.3 % ID/g | logD [11]: -1.95 | Drug uptake [12]: 1.1 % ID/g | Drug uptake [13]: 1.4 % ID/g | Drug uptake [14]: 1.6 % ID/g | Drug uptake [15]: 0.04 % ID/g | Drug uptake [16]: 5 % ID/g | Drug uptake [17]: 5.5 % ID/g | Drug uptake [18]: 17 % ID/g | Drug uptake [19]: 0.89 % ID/g | Drug uptake [20]: 0.09 % ID/g | Drug uptake [21]: 4.3 % ID/g | Drug excretion [22]: 57 %ID | Drug uptake [23]: 10 % ID/g | Drug uptake [24]: 2.9 % ID/g | Drug uptake [25]: 0.17 % ID/g | Drug uptake [26]: 11 % ID/g | Drug uptake [27]: 0.9 % ID/g | Drug uptake [28]: 45 % ID/g | Drug uptake [29]: 4.5 % ID/g
SMILES: Cc1cc(C)c(C(=O)OCC(=O)[C@H](CCCCNC(=O)CNC(=O)[C@@H](CO)NC(=O)[C@@H](CO)NC(=O)[C@@H](CO)NC(=O)Cn2cc(C[C@H](NC(=O)CN3CCN(CC(=O)O)CCN(CC(=O)O)CCN(CC(=O)O)CC3)C(=O)N[C@H](CO)C(=O)N[C@H](CO)C(=O)N[C@H](CO)C(=O)N[C@@H](CCCCN)C(=O)N3CCC[C@H]3C(=O)N(C)[C@@H](CCCNC(=N)N)C(=O)N[C@@H](CCCNC(=N)N)C(=O)N3CCC[C@H]3C(=O)N[C@@H](Cc3c(C)cc(O)cc3C)C(=O)N[C@H](C(=O)N[C@@H](CC(C)C)C(=O)O)C(C)(C)C)nn2)NC(=O)[C@H](Cc2ccccc2)NC(=O)OCc2ccccc2)c(C)c1
